48 molecules from ChEMBL document CHEMBL3352624, “Vanillin-derived antiproliferative compounds influence Plk1 activity” (Bioorg Med Chem Lett, 2014) can be followed below.

The structures appear in SMILES notation. Activity calls are given as the source filed them. The rule behind the calls is not given here.

The term EC50 denotes the concentration at which the effect is half-maximal. By IC50 is commonly meant the midpoint of a concentration-inhibition curve. High values mean weaker potency, low ones greater potency.

One experiment has as its system HeLa. In words: Antiproliferative activity against human HeLa cells assessed as growth inhibition after 24 to 72 hrs. Type of experiment: functional, cell-based. To be noted: Homo sapiens, HeLa; read-out: EC50. Summed up: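 HeLa cells were exposed to compound for 24–72 h, with medium-only cells as control. Surviving cells are expressed as a percentage of control cell number at 72 h. n = 3.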
As for `COc1cc(OCc2ccc(Cl)nc2)ccc1CNCc1ccncc1`, the EC50 was 3.3 µM.

With `COCCNCc1ccc(OCc2ccc(Cl)nc2)c(OC)c1`, the EC50 was determined as 97 µM.

Turning to `COc1cc(CNCc2ccncc2)ccc1OCc1cnc(Cl)c(Cl)c1`, the EC50 was determined as 0.22 µM.

For `COc1cc(CNCC2CCCO2)ccc1OCc1ccc(Cl)nc1` (centres undefined), the EC50 was found to be 66 µM.

As to `COc1cc(CNCCNc2ccnc3cc(Cl)ccc23)ccc1OCc1ccc(Cl)nc1`, the EC50 came out at 2.7 µM.

In the case of `COc1cc(CNCC(=O)c2ccccc2)ccc1OCc1ccc(Cl)nc1`, the EC50 came to 60 µM.

Regarding `COc1cc(CNCc2ccncc2)ccc1OCc1ccc(F)cc1`, the EC50 is 6.4 µM.

Turning to `COc1cc(CNCCc2ccncc2)ccc1OCc1ccc(Cl)nc1`, the EC50 was found to be 55 µM.

With `COc1cc(CNc2nc[nH]n2)ccc1OCc1ccc(Cl)nc1`, the EC50 worked out at 69 µM.

Consider `COc1cc(OCc2cnc(Cl)c(Cl)c2)ccc1CNCc1ccncc1`, for which the EC50 worked out at 0.4 µM.

As for `COc1cc(CNCCSc2nnnn2C)ccc1OCc1ccc(Cl)nc1`, the EC50 was 86 µM.

Take `COc1cc(CNCCc2c[nH]c3ccccc23)ccc1OCc1ccc(Cl)nc1`: the EC50 was 8 µM.

With `COc1cc(CNCc2ccc3c(c2)OCO3)ccc1OCc1ccc(Cl)nc1`, the EC50 was 71 µM.

Take `COc1cc(CNCc2ccncc2)ccc1OCc1ccc(Cl)cc1`: the EC50 was 0.89 µM.

For `COc1cc(CNCCNC(=O)c2cnon2)ccc1OCc1ccc(Cl)nc1`, the EC50 was determined as 24 µM.

As to `COc1cc(CNCCc2ccc(F)cc2)ccc1OCc1ccc(Cl)nc1`, the EC50 amounted to 16 µM.

As for `COc1cc(CNCc2ccncc2)ccc1OCc1ccc(Cl)nc1`, the EC50 was 0.4 µM.

For the molecule `COc1cc(CNCc2ccncc2)ccc1OCc1ccc(C)cc1`, the EC50 is 5 µM.

Take `COc1cc(CNCc2ccncc2)ccc1OCc1ccc(Cl)c(Cl)c1`: the 50% effective concentration (EC50) came to 4 µM.

For `CCOc1cc(CNCc2ccncc2)ccc1OCc1ccc(Cl)cc1`, the EC50 was 2.5 µM.

On to `COc1ccc(CCNCc2ccc(OCc3ccc(Cl)nc3)c(OC)c2)cc1OC`, for which the EC50 turned out to be 18 µM.

Consider `COc1cc(CNCCCN(C)C)ccc1OCc1ccc(Cl)nc1`, for which the EC50 was 5 µM.

`COc1cc(CNCc2ccncc2)ccc1OCc1ccc(C(F)(F)F)cc1`: the EC50 came to 2.4 µM.

In the case of `COc1cc(CNCc2cccs2)ccc1OCc1ccc(Cl)nc1`, the EC50 stood at 96 µM.

As for `COc1cc(CNCCCN2CCOCC2)ccc1OCc1ccc(Cl)nc1`, the EC50 was greater than 100 µM.

`COc1ccc(CCNCc2ccc(OCc3cccs3)c(OC)c2)cc1OC`: the EC50 is 18 µM.

As to `COc1cc(CNCCc2ccc(S(N)(=O)=O)cc2)ccc1OCc1ccc(Cl)nc1`, the EC50 stood at 12 µM.

On to `COc1cc(CNCc2ccccn2)ccc1OCc1ccccc1Cl`, for which the EC50 was 22 µM.

In the case of `COc1cc(CNCc2ccccn2)ccc1OCc1cccc(Cl)c1`, the EC50 amounted to 18 µM.

With `COc1cc(CNCc2ccncc2)ccc1OCc1ccc([N+](=O)[O-])cc1`, the EC50 is 0.44 µM.

As to `COc1cc(CNCc2cccnc2)ccc1OCc1ccc(Cl)nc1`, the EC50 was 5 µM.

Consider `COc1ccc(CCNCc2ccc(OCC(=O)NC(C)(C)C)c(OC)c2)cc1OC`, for which the EC50 is greater than 100 µM.

Regarding `COc1cc(CNCc2ccncc2)ccc1OCc1ccc(Cl)cc1Cl`, the EC50 was 3.9 µM.

Take `COc1cc(CNCc2ccccc2)ccc1OCc1ccc(Cl)nc1`: the EC50 was determined as 90 µM.

`COc1ccc(CCNCc2ccc(OCC(=O)N3CCCCC3)c(OC)c2)cc1OC`: the EC50 was 87 µM.

As for `COc1cc(OCc2ccc(Cl)cc2)ccc1CNCc1ccncc1`, the EC50 came out at 0.44 µM.

On to `COc1cc(CNCc2ccncc2)ccc1OCc1ccccc1F`, for which the EC50 amounted to 5.1 µM.

Consider `Clc1ccc(COc2ccc(CNCc3ccncc3)cc2)cc1`, for which the 50% effective concentration (EC50) stood at 4 µM.

With `COc1cc(CNCCc2ccccc2F)ccc1OCc1ccc(Cl)nc1`, the EC50 amounted to 18 µM.

With `COc1ccc(COc2ccc(CNCc3ccncc3)cc2OC)cc1`, the EC50 was 5 µM.

Regarding `COc1cc(CNCCc2ccccc2)ccc1OCc1ccc(Cl)nc1`, the EC50 was determined as 61 µM.

On to `COc1cc(CNCc2ccccn2)ccc1OCc1c(Cl)cccc1Cl`, for which the EC50 turned out to be 6.1 µM.

Regarding `COc1ccc(CCNCc2ccc(OCC(=O)N3CCOCC3)c(OC)c2)cc1OC`, the EC50 amounted to 85 µM.

In the case of `COc1cc(CNCc2ccncc2)ccc1OCc1cccc(F)c1`, the EC50 came to 4.8 µM.

As for `COc1cc(CNCc2ccccn2)ccc1OCc1ccc(Cl)c(Cl)c1`, the EC50 amounted to 13 µM.

Still in this experiment, the particulars now being: hela.
As for `COc1cc(CNC2CCCCC2)ccc1OCc1ccc(Cl)nc1`, the EC50 entry is “ND(Insoluble)”.

As to `COc1ccc(CCNCc2ccc(OCc3ccc(Cl)nc3)c(OC)c2)cc1`, the EC50 result was “ND(Insoluble)”.

Regarding `COc1cc(CNCc2ccc(C(=O)O)cc2)ccc1OCc1ccc(Cl)nc1`, the EC50 entry is recorded as “ND(Insoluble)”.

The subject of a further experiment is HeLa. The experiment is described as follows: Induction of apoptosis in human HeLa cells assessed as increase in PARP cleavage at 33 uM after 48 hrs by Western blot analysis. Type of experiment: functional, cell-based.
Conditions: not given
Summed up: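 HeLa cells were harvested 48 h after compound incubation, with untreated medium controls. Western blotting against Parp detected both full-length protein and its apoptotic cleavage product.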
As to `COc1cc(CNCc2ccncc2)ccc1OCc1ccc(Cl)cc1`, the outcome was Active.

The test system of the next experiment is HeLa. In words: Induction of apoptosis in human HeLa cells assessed as caspase-3/7 activation after 48 hrs […]. Type of experiment: functional, cell-based.
Conditions: not given
An outline of the steps: (§1)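 Caspase 3/7 activation in HeLa cells was read 48 h after treatment by luminescence and reported as relative RLU versus medium-only controls. n = 3, mean SD.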
As to `COc1cc(CNCc2ccncc2)ccc1OCc1ccc(Cl)cc1`, the Activity result was “Dose-dependent effect”.

For the next experiment, the target named is Serine/threonine-protein kinase PLK1 (Homo sapiens, UniProt P53350). In words: Inhibition of Plk1 immunoprecipitated from human HeLa cells using casein substrate after 12 to 26 hrs by autoradiography. The format is cell-based.
Serine/threonine-protein kinase PLK1, sequence (P53350 whole entry): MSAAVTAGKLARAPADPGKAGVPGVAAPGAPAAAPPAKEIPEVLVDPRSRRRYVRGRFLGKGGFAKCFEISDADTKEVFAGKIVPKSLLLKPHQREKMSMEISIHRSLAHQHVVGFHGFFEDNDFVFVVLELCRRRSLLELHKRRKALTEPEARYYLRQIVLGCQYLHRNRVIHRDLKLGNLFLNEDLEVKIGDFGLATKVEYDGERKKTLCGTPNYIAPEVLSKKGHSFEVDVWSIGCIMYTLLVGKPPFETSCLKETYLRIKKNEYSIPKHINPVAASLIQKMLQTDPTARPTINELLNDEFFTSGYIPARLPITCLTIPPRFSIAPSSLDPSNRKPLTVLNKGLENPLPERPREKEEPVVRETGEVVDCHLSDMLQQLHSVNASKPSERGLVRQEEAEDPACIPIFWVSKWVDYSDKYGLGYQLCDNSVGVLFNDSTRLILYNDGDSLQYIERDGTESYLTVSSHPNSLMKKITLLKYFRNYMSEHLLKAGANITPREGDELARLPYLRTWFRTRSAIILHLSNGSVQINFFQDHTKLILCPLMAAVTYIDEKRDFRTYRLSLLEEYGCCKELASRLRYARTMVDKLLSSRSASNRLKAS
Conditions: not given
An outline of the steps:
(§2)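 HeLa cells were synchronized and incubated with compound. Plk1, Plk2 or Plk3 was then immunoprecipitated from the cells and assayed for kinase activity with casein as substrate. Activity was read by autoradiography.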
Regarding `COc1cc(CNCc2ccncc2)ccc1OCc1ccc(Cl)cc1`, half-maximal inhibition (IC50) required 0.003 µM.

The target of another experiment is Serine/threonine-protein kinase PLK2 (Homo sapiens, UniProt Q9NYY3). In words: Inhibition of Plk2 immunoprecipitated from human HeLa cells using casein substrate after 12 to 26 hrs by autoradiography. The format is cell-based.
Serine/threonine-protein kinase PLK2, sequence (Q9NYY3 whole entry): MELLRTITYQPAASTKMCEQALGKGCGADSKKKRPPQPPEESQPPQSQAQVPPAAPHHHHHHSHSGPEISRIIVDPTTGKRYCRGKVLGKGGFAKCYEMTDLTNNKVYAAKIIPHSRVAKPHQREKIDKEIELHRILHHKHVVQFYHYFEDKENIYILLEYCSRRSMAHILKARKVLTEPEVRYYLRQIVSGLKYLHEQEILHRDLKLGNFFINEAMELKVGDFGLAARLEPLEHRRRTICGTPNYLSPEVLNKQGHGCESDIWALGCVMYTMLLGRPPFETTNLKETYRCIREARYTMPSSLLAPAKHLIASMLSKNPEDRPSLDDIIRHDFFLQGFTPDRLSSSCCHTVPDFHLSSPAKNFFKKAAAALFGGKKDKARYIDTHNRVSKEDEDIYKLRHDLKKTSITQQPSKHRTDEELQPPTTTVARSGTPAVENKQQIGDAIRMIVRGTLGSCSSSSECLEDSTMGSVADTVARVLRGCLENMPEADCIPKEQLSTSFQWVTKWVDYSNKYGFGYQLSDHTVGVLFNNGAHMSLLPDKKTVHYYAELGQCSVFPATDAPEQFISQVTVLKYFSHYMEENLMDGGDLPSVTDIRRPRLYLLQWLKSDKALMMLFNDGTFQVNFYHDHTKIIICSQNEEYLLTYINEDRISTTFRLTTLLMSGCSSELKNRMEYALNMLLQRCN
Conditions: not given
Summed up: as §2
On to `COc1cc(CNCc2ccncc2)ccc1OCc1ccc(Cl)cc1`, for which the IC50 was greater than 10 µM.

The target of a further experiment is Serine/threonine-protein kinase PLK3 (Homo sapiens, UniProt Q9H4B4). The experiment is described as follows: Inhibition of Plk3 immunoprecipitated from human HeLa cells using casein substrate after 12 to 26 hrs by autoradiography. Type of experiment: cell-based.
Serine/threonine-protein kinase PLK3, sequence (Q9H4B4 whole entry): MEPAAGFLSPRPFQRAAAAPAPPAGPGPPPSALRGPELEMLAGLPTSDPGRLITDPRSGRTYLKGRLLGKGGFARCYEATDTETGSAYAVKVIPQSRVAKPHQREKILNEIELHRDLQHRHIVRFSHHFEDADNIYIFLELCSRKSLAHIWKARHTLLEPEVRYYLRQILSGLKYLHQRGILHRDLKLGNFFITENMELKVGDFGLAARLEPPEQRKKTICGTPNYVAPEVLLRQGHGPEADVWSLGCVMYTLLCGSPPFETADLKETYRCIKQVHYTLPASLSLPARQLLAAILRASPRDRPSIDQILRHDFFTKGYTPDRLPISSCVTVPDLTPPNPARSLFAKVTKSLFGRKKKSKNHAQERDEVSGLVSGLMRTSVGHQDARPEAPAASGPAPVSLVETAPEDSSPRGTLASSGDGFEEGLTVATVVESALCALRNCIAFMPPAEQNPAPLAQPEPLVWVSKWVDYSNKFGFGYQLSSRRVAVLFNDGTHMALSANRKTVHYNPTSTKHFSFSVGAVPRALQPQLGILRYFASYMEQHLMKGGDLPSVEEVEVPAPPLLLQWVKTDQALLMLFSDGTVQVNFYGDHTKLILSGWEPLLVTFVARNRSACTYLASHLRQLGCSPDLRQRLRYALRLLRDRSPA
Conditions: not given
An outline of the steps:
as §2
As to `COc1cc(CNCc2ccncc2)ccc1OCc1ccc(Cl)cc1`, the IC50 is greater than 10 µM.

Another experiment concerns HeLa. The experiment is described as follows: Induction of apoptosis in human HeLa cells assessed as caspase-3/7 activation at 1 nM to 66 uM by […]. Type of experiment: functional, cell-based. Particulars: TDE = time-dependent effect. Summed up: as §1
Take `COc1cc(CNCc2ccncc2)ccc1OCc1ccc(Cl)cc1`: the Activity result is “tde”.
